Experimental data published in paper PMC10842602 (Bioorganic & medicinal chemistry, 2023).

Biological target: T1, WT human SLACK (Homo sapiens, UniProt Q5JUK3)
T1 sequence (Q5JUK3 1-1235 isoform Q5JUK3-3): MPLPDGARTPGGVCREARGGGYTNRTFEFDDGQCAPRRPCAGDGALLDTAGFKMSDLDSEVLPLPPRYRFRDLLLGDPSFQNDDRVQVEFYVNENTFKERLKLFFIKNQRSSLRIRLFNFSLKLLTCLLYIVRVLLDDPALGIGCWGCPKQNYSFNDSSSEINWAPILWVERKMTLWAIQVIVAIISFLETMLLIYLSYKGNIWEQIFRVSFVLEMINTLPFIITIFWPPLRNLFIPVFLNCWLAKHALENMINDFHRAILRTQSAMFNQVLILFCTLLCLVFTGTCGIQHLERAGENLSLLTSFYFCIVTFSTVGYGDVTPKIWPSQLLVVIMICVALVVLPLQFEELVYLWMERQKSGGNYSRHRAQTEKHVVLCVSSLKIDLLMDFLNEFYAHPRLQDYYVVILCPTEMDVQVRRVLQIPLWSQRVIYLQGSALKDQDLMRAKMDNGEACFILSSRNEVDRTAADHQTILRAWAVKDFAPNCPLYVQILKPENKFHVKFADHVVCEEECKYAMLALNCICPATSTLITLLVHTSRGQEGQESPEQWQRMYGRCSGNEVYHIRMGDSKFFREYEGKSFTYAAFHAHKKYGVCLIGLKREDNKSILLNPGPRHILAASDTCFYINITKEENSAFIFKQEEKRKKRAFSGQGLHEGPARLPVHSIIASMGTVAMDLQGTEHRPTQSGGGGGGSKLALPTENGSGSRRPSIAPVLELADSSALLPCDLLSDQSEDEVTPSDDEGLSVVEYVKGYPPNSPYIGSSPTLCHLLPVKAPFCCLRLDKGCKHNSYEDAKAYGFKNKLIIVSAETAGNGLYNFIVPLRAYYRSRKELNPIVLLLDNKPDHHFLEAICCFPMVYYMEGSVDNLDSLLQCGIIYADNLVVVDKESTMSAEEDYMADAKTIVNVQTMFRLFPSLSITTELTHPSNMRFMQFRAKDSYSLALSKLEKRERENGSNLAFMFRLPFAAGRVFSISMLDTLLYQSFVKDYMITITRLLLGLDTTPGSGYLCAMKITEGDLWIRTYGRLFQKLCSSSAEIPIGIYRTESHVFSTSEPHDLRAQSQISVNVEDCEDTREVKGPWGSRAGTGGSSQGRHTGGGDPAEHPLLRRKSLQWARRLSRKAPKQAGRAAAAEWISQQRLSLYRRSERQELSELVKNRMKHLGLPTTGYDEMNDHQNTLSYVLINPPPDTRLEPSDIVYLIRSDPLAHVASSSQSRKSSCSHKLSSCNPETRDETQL
Assay: Tl+ flux assay in HEK-293 cells stably expressing WT human SLACK
Format: cell-based
Details: for IC50 / EC50: CRC; for Mode: Tl+ flux, HEK-293 cells expressing WT SLACK
Summary of the method: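 Stably transfected HEK-293 cells expressing wild-type human SLACK; thallium flux read-out. IC50 or EC50 taken from concentration-response curves, and each compound classed as inhibitor, activator or not active. Efficacy is the response amplitude at 30 μM test compound, as a percentage of the maximum response to a reference SLACK inhibitor (for inhibitors) or loxapine (for activators).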

[1] = IC50 for compounds of mode Inh (also cells printed Inactive)

Row | SMILES | IC50 / EC50 [1] | Mode | IC50 / EC50 (EC50 for compounds of mode Act) [µM]
1 | CCOc1ccccc1S(=O)(=O)N1CC(c2nc(-c3cccc(C)c3)no2)C1 [Compound 51, 5-(1-((2-Ethoxyphenyl)sulfonyl)azetidin-3-yl)-3-(m-tolyl)-1,2,4-oxadiazole] | >10 µM |  | 
2 | CCOc1ccccc1S(=O)(=O)N1CC(c2nc(-c3ccc(C)cc3)no2)C1 [Compound 52, 5-(1-((2-Ethoxyphenyl)sulfonyl)azetidin-3-yl)-3-(p-tolyl)-1,2,4-oxadiazole] | Inactive | Inactive | 
3 | CCOc1ccccc1S(=O)(=O)N1CC(c2nc(-c3ccccc3OC)no2)C1 [Compound 53, 5-(1-((2-Ethoxyphenyl)sulfonyl)azetidin-3-yl)-3-(2-methoxyphenyl)-1,2,4-oxadiazole] |  |  | >10
4 | CCOc1ccccc1S(=O)(=O)N1CC(c2nc(-c3cccc(OC)c3)no2)C1 [Compound 54, 5-(1-((2-Ethoxyphenyl)sulfonyl)azetidin-3-yl)-3-(3-methoxyphenyl)-1,2,4-oxadiazole] |  |  | >10
5 | CCOc1ccccc1S(=O)(=O)N1CC(c2nc(-c3nccs3)no2)C1 [Compound 61, 5-(1-((2-Ethoxyphenyl)sulfonyl)azetidin-3-yl)-3-(thiazol-2-yl)-1,2,4-oxadiazole] | Inactive | Inactive | 
6 | CCOc1ccccc1S(=O)(=O)N1CC(c2nc(-c3ccco3)no2)C1 [Compound 63, 5-(1-((2-Ethoxyphenyl)sulfonyl)azetidin-3-yl)-3-(furan-2-yl)-1,2,4-oxadiazole] | >10 µM |  | 
7 | CCOc1ccccc1S(=O)(=O)N1CC(c2nc(-c3ccccn3)no2)C1 [Compound 64, 5-(1-((2-Ethoxyphenyl)sulfonyl)azetidin-3-yl)-3-(pyridin-2-yl)-1,2,4-oxadiazole] | Inactive | Inactive | 
8 | CCOc1ccccc1S(=O)(=O)N1CC(c2nc(-c3cccnc3)no2)C1 [Compound 65, 5-(1-((2-Ethoxyphenyl)sulfonyl)azetidin-3-yl)-3-(pyridin-3-yl)-1,2,4-oxadiazole] | Inactive | Inactive | 
9 | CCOc1ccccc1S(=O)(=O)N1CC(c2nc(-c3ccncc3)no2)C1 [Compound 66, 5-(1-((2-Ethoxyphenyl)sulfonyl)azetidin-3-yl)-3-(pyridin-4-yl)-1,2,4-oxadiazole] | Inactive | Inactive | 
10 | CCOc1ccccc1S(=O)(=O)N1CC(c2nc(-c3ccc(F)cn3)no2)C1 [Compound 67, 5-(1-((2-Ethoxyphenyl)sulfonyl)azetidin-3-yl)-3-(5-fluoropyridin-2-yl)-1,2,4-oxadiazole] | Inactive | Inactive | 
11 | CCOc1ccccc1S(=O)(=O)N1CC(c2nc(-c3ncccn3)no2)C1 [Compound 68, 5-(1-((2-Ethoxyphenyl)sulfonyl)azetidin-3-yl)-3-(pyrimidin-2-yl)-1,2,4-oxadiazole] | Inactive | Inactive | 
12 | CCOc1ccccc1S(=O)(=O)N1CC(C)(c2nc(-c3ccc(F)cc3)no2)C1 [Compound 69] |  |  | 4.0
13 | CCOc1ccccc1S(=O)(=O)N1CC(F)(c2nc(-c3ccc(F)cc3)no2)C1 [Compound 70] | 9.2 µM |  | 
14 | CCOc1ccccc1S(=O)(=O)C1CN(c2nc(-c3ccc(F)cc3)no2)C1 [Compound 71] | >10 µM |  | 
15 | CCOc1ccccc1S(=O)(=O)[C@H]1C[C@@H](c2nc(-c3ccc(F)cc3)no2)C1 [Compound 73a] | Inactive | Inactive | 
16 | CCOc1ccccc1S(=O)(=O)[C@H]1C[C@H](c2nc(-c3ccc(F)cc3)no2)C1 [Compound 73b] | >10 µM |  | 
17 | CCOc1ccccc1S(=O)(=O)N1CC[C@@H](c2nc(-c3ccc(F)cc3)no2)C1 [Compound 74] | >10 µM |  | 

Row | SMILES | IC50 / EC50 [1] | Mode | IC50 / EC50 (EC50 for compounds of mode Act) [µM]
18 | CCOc1ccccc1S(=O)(=O)N1CC[C@H](c2nc(-c3ccc(F)cc3)no2)C1 [Compound 75] | >10 µM |  | 
19 | CCOc1ccccc1S(=O)(=O)c1ccc(-c2nc(-c3ccc(F)cc3)no2)cc1 [Compound 77] | Inactive | Inactive | 
20 | CCOc1ccccc1S(=O)(=O)N1CC(c2nnc(-c3ccc(F)cc3)o2)C1 [Compound 81] |  |  | >10
21 | CCOc1ccccc1S(=O)(=O)N1CC(c2nnc(-c3ccc(F)cc3)[nH]2)C1 [Compound 86] |  |  | >10
22 | CCOc1ccccc1S(=O)(=O)N1CC(c2cc(-c3ccc(F)cc3)no2)C1 [Compound 92] | Inactive | Inactive | 
23 | CCOc1ccccc1S(=O)(=O)N1CC(c2cn(-c3ccc(F)cc3)nn2)C1 [Compound 95] |  |  | >10
24 | CCOc1ccccc1S(=O)(=O)N1CC(c2ncc(-c3ccc(F)cc3)o2)C1 [Compound 97] |  |  | 10
25 | CCOc1ccccc1S(=O)(=O)N1CC(c2nc(-c3ccc(F)cc3)c[nH]2)C1 [Compound 99] |  |  | 4.1
26 | CCOc1ccccc1S(=O)(=O)N1CC(c2nc(-c3ccc(F)cc3)cn2C)C1 [Compound 100] | >10 µM |  | 
27 | CCOc1ccccc1S(=O)(=O)N1CC(c2noc(-c3ccc(F)cc3)n2)C1 [Compound 101] | >10 µM |  | 
28 | CCOc1ccccc1S(=O)(=O)N1CC(c2cc(-c3ccc(F)cc3)on2)C1 [Compound 102] | Inactive | Inactive | 
29 | CCOc1ccccc1S(=O)(=O)N1CC(c2cc(-c3ccc(F)cc3)n[nH]2)C1 [Compound 103] |  |  | >10
30 | O=S(=O)(c1ccccc1OCC1CCC1)N1CC(c2nc(-c3ccc(F)cc3)no2)C1 [Compound 110, 5-(1-((2-(Cyclobutylmethoxy)phenyl)sulfonyl)azetidin-3-yl)-3-(4-fluorophenyl)-1,2,4-oxadiazole] | 9.3 µM |  | 
31 | CCOc1ncccc1S(=O)(=O)N1CC(c2nc(-c3ccc(F)cc3)no2)C1 [Compound 111] | >10 µM |  | 
32 | O=S(=O)(c1ccccc1OCC1CC1)N1CC(c2nc(-c3ccc(F)cc3)no2)C1 [Compound 114, 5-(1-((2-(Cyclopropylmethoxy)phenyl)sulfonyl)azetidin-3-yl)-3-(4-fluorophenyl)-1,2,4-oxadiazole] | 6.0 µM |  | 
33 | O=S(=O)(c1ccccc1OC1COC1)N1CC(c2nc(-c3ccc(F)cc3)no2)C1 [Compound 115, 3-(4-Fluorophenyl)-5-(1-((2-(oxetan-3-yloxy)phenyl)sulfonyl)azetidin-3-yl)-1,2,4-oxadiazole] |  |  | 2.5
34 | O=S(=O)(c1ccccc1OC1CCCC1)N1CC(c2nc(-c3ccc(F)cc3)no2)C1 [Compound 116, 5-(1-((2-(cyclopentyloxy)phenyl)sulfonyl)azetidin-3-yl)-3-(4-fluorophenyl)-1,2,4-oxadiazole] | 5.8 µM |  | 
